Activity calls are given as the source filed them.
Assays:
Staphylococcus aureus [1] = assay: Antibacterial activity against methicillin-resistant Staphylococcus aureus H 5996/08 after 48 hrs by broth microdilution method; format: functional; conditions: H 5996/08, 48 h
How it was run: (§1)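 Broth microdilution in Mueller–Hinton broth, compounds dissolved in DMSO, tested over a dilution series from 500 downward. MIC taken as ≥95% growth reduction (IC95) versus drug-free control. Benzylpenicillin comparator. Readings at 24 and 48 h.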

[2] = test system: Trichophyton mentagrophytes; assay: Antifungal activity against Trichophyton mentagrophytes 445 after 120 hrs by broth microdilution method; format: functional; conditions: Trichophyton mentagrophytes, 445, 120 h
How it was run: (§2)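 Filamentous dermatophyte tested by broth microdilution in RPMI 1640 with glutamine, fluconazole as reference. Value expressed as IC50 relative to growth control. Read at 72 and 120 h.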

Mycobacterium kansasii [3] = assay: Antimycobacterial activity against Mycobacterium kansasii My 235/80 after 7 days; format: functional; conditions: My 235/80, 168 h
How it was run: (§3)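 Micromethod MIC in Šula's semisynthetic medium at 37 °C. Compounds added in DMSO at 1000 down to 0.032 µmol/L. Isoniazid standard in sterile water at 0.5–250 µmol/L. Inocula: H37Rv 10^3, M. avium 10^5, M. kansasii 10^4. Read at 14 and 21 d, plus 7 d for M. kansasii.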

[4] = test system: Trichophyton mentagrophytes; assay: Antifungal activity against Trichophyton mentagrophytes 445 after 72 hrs by broth microdilution method; format: functional; conditions: Trichophyton mentagrophytes, 445, 72 h; how it was run: as §2
Trichosporon asahii [5] = assay: Antifungal activity against Trichosporon asahii 1188 after 24 hrs by broth microdilution method; format: functional; conditions: Trichosporon asahii, 1188, 24 h
How it was run: (§4)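 Broth microdilution in RPMI 1640 with glutamine, fluconazole as reference. For yeasts, MIC is ≥80% growth reduction (IC80) versus control. For filamentous fungi, the value is expressed as IC50. Readings at 24 and 48 h.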

Staphylococcus aureus [6] = assay: Antibacterial activity against methicillin-resistant Staphylococcus aureus H 5996/08 after 24 hrs by broth microdilution method; format: functional; conditions: H 5996/08, 24 h; how it was run: as §1
Enterococcus sp. = assay: Antibacterial activity against Enterococcus sp. J 14365/08 at 500 micromol/L after 24 to 48 hrs by broth microdilution method; format: functional, organism-based; how it was run: as §1
[7] = test system: Mycobacterium tuberculosis; assay: Antimycobacterial activity against Mycobacterium tuberculosis H37Rv My 331/88 after 21 days; format: functional; conditions: H37Rv My 331/88, 504 h; how it was run: as §3
Pseudomonas aeruginosa = assay: Antibacterial activity against Pseudomonas aeruginosa CCM 1961 at 500 micromol/L after 24 to 48 hrs by broth microdilution method; format: functional, organism-based; how it was run: as §1
Aspergillus fumigatus [8] = assay: Antifungal activity against Aspergillus fumigatus 231 after 48 hrs by broth microdilution method; format: functional; conditions: Aspergillus fumigatus, 231, 48 h; how it was run: as §4
Mycobacterium kansasii [9] = assay: Antimycobacterial activity against Mycobacterium kansasii 6509/96 after 21 days; format: functional; conditions: 6509/96, 504 h; how it was run: as §3
Mycobacterium kansasii [10] = assay: Antimycobacterial activity against Mycobacterium kansasii 6509/96 after 7 days; format: functional; conditions: 6509/96, 168 h; how it was run: as §3
Candida tropicalis = assay: Antifungal activity against Candida tropicalis 156 at 500 micromol/L after 24 to 48 hrs by broth microdilution method; format: functional, organism-based; how it was run: as §4
Staphylococcus aureus [11] = assay: Antibacterial activity against Staphylococcus aureus CCM 4516/08 after 24 hrs by broth microdilution method; format: functional; conditions: CCM 4516/08, 24 h; how it was run: as §1
Lichtheimia corymbifera [12] = assay: Antifungal activity against Absidia corymbifera 272 after 48 hrs by broth microdilution method; format: functional; conditions: Lichtheimia corymbifera, 272, 48 h; how it was run: as §4
Candida albicans [13] = assay: Antifungal activity against Candida albicans ATCC 44859 after 24 hrs by broth microdilution method; format: functional; conditions: ATCC 44859, 24 h; how it was run: as §4
Nakaseomyces glabratus = assay: Antifungal activity against Candida glabrata 20/I at 500 micromol/L after 24 to 48 hrs by broth microdilution method; format: functional, organism-based; how it was run: as §4
Pichia kudriavzevii [14] = assay: Antifungal activity against Candida krusei E28 after 48 hrs by broth microdilution method; format: functional; conditions: E28, 48 h; how it was run: as §4
[15] = test system: Mycobacterium tuberculosis; assay: Antimycobacterial activity against Mycobacterium tuberculosis H37Rv My 331/88 after 14 days; format: functional; conditions: H37Rv My 331/88, 336 h; how it was run: as §3
Pichia kudriavzevii [16] = assay: Antifungal activity against Candida krusei E28 after 24 hrs by broth microdilution method; format: functional; conditions: E28, 24 h; how it was run: as §4
Lichtheimia corymbifera [17] = assay: Antifungal activity against Absidia corymbifera 272 after 24 hrs by broth microdilution method; format: functional; conditions: Lichtheimia corymbifera, 272, 24 h; how it was run: as §4
Aspergillus fumigatus [18] = assay: Antifungal activity against Aspergillus fumigatus 231 after 24 hrs by broth microdilution method; format: functional; conditions: Aspergillus fumigatus, 231, 24 h; how it was run: as §4
Candida albicans [19] = assay: Antifungal activity against Candida albicans ATCC 44859 after 48 hrs by broth microdilution method; format: functional; conditions: ATCC 44859, 48 h; how it was run: as §4
Mycobacterium kansasii [20] = assay: Antimycobacterial activity against Mycobacterium kansasii My 235/80 after 21 days; format: functional; conditions: My 235/80, 504 h; how it was run: as §3
Klebsiella pneumoniae [21] = assay: Antibacterial activity against ESBL-positive Klebsiella pneumoniae J 14368/08 at 500 micromol/L after 24 to 48 hrs by broth microdilution method; format: functional, organism-based; how it was run: as §1
Mycobacterium kansasii [22] = assay: Antimycobacterial activity against Mycobacterium kansasii 6509/96 after 14 days; format: functional; conditions: 6509/96, 336 h; how it was run: as §3
Mycobacterium kansasii [23] = assay: Antimycobacterial activity against Mycobacterium kansasii My 235/80 after 14 days; format: functional; conditions: My 235/80, 336 h; how it was run: as §3
Staphylococcus aureus [24] = assay: Antibacterial activity against Staphylococcus aureus CCM 4516/08 after 48 hrs by broth microdilution method; format: functional; conditions: CCM 4516/08, 48 h; how it was run: as §1
Trichosporon asahii [25] = assay: Antifungal activity against Trichosporon asahii 1188 after 48 hrs by broth microdilution method; format: functional; conditions: Trichosporon asahii, 1188, 48 h; how it was run: as §4
Klebsiella pneumoniae [26] = assay: Antibacterial activity against Klebsiella pneumoniae D 11750/08 at 500 micromol/L after 24 to 48 hrs by broth microdilution method; format: functional, organism-based; how it was run: as §1
[27] = test system: Staphylococcus epidermidis; assay: Antibacterial activity against Staphylococcus epidermidis H 6966/08 after 24 hrs by broth microdilution method; format: functional; conditions: H 6966/08, 24 h; how it was run: as §1
[28] = test system: Staphylococcus epidermidis; assay: Antibacterial activity against Staphylococcus epidermidis H 6966/08 after 48 hrs by broth microdilution method; format: functional; conditions: H 6966/08, 48 h; how it was run: as §1
HepG2 = assay: Cytotoxicity against human HepG2 cells after 24 hrs by CellTiter assay; format: cell-based; conditions: HepG2, 24 h
How it was run: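 HepG2 cells (passage 27–33) in MEM with 10% FBS, L-glutamine and NEAA, seeded at 1×10^4 per well. Treated next day with compounds at 0.1–100 µM (or 0.1–25 µmol/L), triplicates, <1% DMSO, for 24 h at 37 °C, 5% CO2. MTS reagent added for 2 h, absorbance read at 490 nm. IC50 taken against untreated (100%) and 10% DMSO (0%) controls.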

Escherichia coli = assay: Antibacterial activity against Escherichia coli CCM 4517 at 500 micromol/L after 24 to 48 hrs by broth microdilution method; format: functional, organism-based; how it was run: as §1
Mycobacterium avium [29] = assay: Antimycobacterial activity against isoniazid, rifampicin, ethambutol and ofloxacin-resistant Mycobacterium avium My 330/88 after 21 days; format: functional; conditions: My 330/88, 504 h; how it was run: as §3
Mycobacterium avium [30] = assay: Antimycobacterial activity against isoniazid, rifampicin, ethambutol and ofloxacin-resistant Mycobacterium avium My 330/88 after 14 days; format: functional; conditions: My 330/88, 336 h; how it was run: as §3

CCOP(=O)(OCC)Oc1ccc(Cl)cc1C(=O)Nc1cccc(F)c1
> 500 µM: MIC95 (Staphylococcus aureus [1]) | MIC80 (Trichosporon asahii [5]) | MIC50 (Aspergillus fumigatus [8]) | MIC50 (Lichtheimia corymbifera [12]) | MIC80 (Candida albicans [13]) | MIC80 (Pichia kudriavzevii [14]) | MIC80 (Pichia kudriavzevii [16]) | MIC50 (Lichtheimia corymbifera [17]) | MIC50 (Aspergillus fumigatus [18]) | MIC80 (Candida albicans [19]) | MIC80 (Trichosporon asahii [25])
17.2 µM: IC50 (HepG2)
8 µM: MIC [7] | MIC [15]
62.5 µM: MIC50 [2] | MIC50 [4]
16 µM: MIC (Mycobacterium kansasii [3]) | MIC (Mycobacterium kansasii [10])
32 µM: MIC (Mycobacterium kansasii [9]) | MIC (Mycobacterium kansasii [20]) | MIC (Mycobacterium kansasii [22]) | MIC (Mycobacterium kansasii [23]) | MIC (Mycobacterium avium [29]) | MIC (Mycobacterium avium [30])
250 µM: MIC95 [27]
500 µM: MIC95 (Staphylococcus aureus [6]) | MIC95 (Staphylococcus aureus [24]) | MIC95 [28]
125 µM: MIC95 (Staphylococcus aureus [11])
inactive: Activity (Enterococcus sp.) | Activity (Pseudomonas aeruginosa) | Activity (Candida tropicalis) | Activity (Nakaseomyces glabratus) | Activity (Klebsiella pneumoniae [21]) | Activity (Klebsiella pneumoniae [26]) | Activity (Escherichia coli)

CCOP(=O)(OCC)Oc1ccc(Br)cc1C(=O)Nc1cccc(Cl)c1
8 µM: MIC (Mycobacterium kansasii [9]) | MIC (Mycobacterium kansasii [20]) | MIC (Mycobacterium kansasii [22]) | MIC (Mycobacterium kansasii [23])
> 500 µM: MIC50 (Aspergillus fumigatus [8]) | MIC50 (Lichtheimia corymbifera [12]) | MIC80 (Candida albicans [13]) | MIC50 (Lichtheimia corymbifera [17]) | MIC50 (Aspergillus fumigatus [18]) | MIC80 (Candida albicans [19])
62.5 µM: MIC80 (Trichosporon asahii [25])
4 µM: MIC (Mycobacterium kansasii [3]) | MIC [7] | MIC (Mycobacterium kansasii [10]) | MIC [15]
125 µM: MIC95 (Staphylococcus aureus [6]) | MIC95 (Staphylococcus aureus [11]) | MIC80 (Pichia kudriavzevii [14]) | MIC95 [27]
6.52 µM: IC50 (HepG2)
16 µM: MIC (Mycobacterium avium [29]) | MIC (Mycobacterium avium [30])
31.2 µM: MIC80 (Pichia kudriavzevii [16])
250 µM: MIC95 (Staphylococcus aureus [1]) | MIC95 (Staphylococcus aureus [24]) | MIC95 [28]
inactive: Activity (Enterococcus sp.) | Activity (Pseudomonas aeruginosa) | Activity (Candida tropicalis) | Activity (Nakaseomyces glabratus) | Activity (Klebsiella pneumoniae [21]) | Activity (Klebsiella pneumoniae [26]) | Activity (Escherichia coli)
15.6 µM: MIC50 [2] | MIC80 (Trichosporon asahii [5])
7.81 µM: MIC50 [4]
